# The list is not random: actives were taken first. Their share in the collection is about 2.6%.
# Hsp70 act: Hsp70 transcriptional activators, primary screen, cell-based, HeLa, Hsp70 promoter luciferase, luminescence, 10 µM | 0.04% of 200,000 active | activation, % at 10 µM | HeLa Hsp70 promoter luciferase reporter; scaled: vehicle 0, proteasome-inhibitor control 100%;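 active = activation above the mean across all tested compounds plus 3 SD, cutoff set per campaign, cut at about 5.5% in these data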;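 note: 100% = MG132 at 30 µM as the positive control and 0% = DMSO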
# HSF1 inhib: HSF1 inhibitors in luciferase reporter cells, primary screen, cell-based, NIH3T3, luminescence | NIH3T3-HGL HSE-luciferase, MG132-induced, luminescence 8 h; stronger effect = lower value | activity change, negative = inhibition, % at 7.5 µM (by protocol) | 0.77% of 300,000 active | AID 2098, 2009;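 active = more than half of replicate wells show activity change below -50%, luminescence cut by over half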;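 note: luciferase reports HSF-1 transcriptional activity via heat shock element; 0% = median of DMSO wells and -100% = zero luminescence signal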
# Rad51 HR inh: human RAD51 strand exchange inhibitors, primary screen, biochemical, fluorescence; DNA repair protein RAD51 homolog 1 (Homo sapiens), Q06609; hRad51 DNA strand exchange, fluorescence dequenching; inhibition, % at 10 µM; 0.085% of 200,000 active; AID 1385, 2008;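 active = inhibition above 40% at the single screening dose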;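 note: 0% = DMSO control wells and 100% = blanks with heterologous ssDNA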
#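 Test system: preformed human Rad51 ssDNA filaments. Compound dosing: single dose, 10 µM final compound. Incubation: filaments 15 min 37 °C, then compound 30 min. Technique: FRET fluorescence dequenching, excitation 485 nm, emission 520 nm. Read-out basis: percent inhibition from fluorescence, normalised to plate control and blank means. Benchmarks: plate controls and plate blanks.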
# Mdm2 ligase inh: MDM2-luciferase reporter signal enhancers, primary screen, MDM2 E3 ligase inhibitor project, cell-based, luminescence, 1536-well | E3 ubiquitin-protein ligase Mdm2 (Homo sapiens), Q00987 | cell-based MDM2 ubiquitination luciferase reporter, 2 h; 0 = plate control, 100 = twice control, blank-subtracted | signal enhancement, % at 5 µM | 0.11% of 210,000 active;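 active = signal enhancement of 30% or more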;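 note: luminescence tracks abundance of the self-degrading MDM2-luciferase fusion protein; higher signal means inhibition of MDM2 E3 ligase activity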
# Target sequence (Q00987 whole entry, looked up, the tested form may be a part): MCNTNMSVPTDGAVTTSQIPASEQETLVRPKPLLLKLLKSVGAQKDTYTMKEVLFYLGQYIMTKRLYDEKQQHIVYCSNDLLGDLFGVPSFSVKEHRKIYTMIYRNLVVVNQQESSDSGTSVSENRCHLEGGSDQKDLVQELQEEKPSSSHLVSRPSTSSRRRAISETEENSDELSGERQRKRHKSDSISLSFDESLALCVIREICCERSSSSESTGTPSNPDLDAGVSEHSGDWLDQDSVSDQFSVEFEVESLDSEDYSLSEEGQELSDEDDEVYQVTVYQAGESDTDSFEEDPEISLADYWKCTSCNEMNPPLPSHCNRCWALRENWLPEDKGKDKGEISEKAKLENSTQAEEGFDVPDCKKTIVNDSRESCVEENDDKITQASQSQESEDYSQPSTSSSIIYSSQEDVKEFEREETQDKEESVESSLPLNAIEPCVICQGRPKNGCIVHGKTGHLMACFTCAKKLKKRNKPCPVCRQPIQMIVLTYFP
#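 Assay system: stable mammalian line carrying autodegrading MDM2–luciferase fusion reporter; amount: 2000 cells seeded into each well; buffer or medium: DMEM; benchmarks: plate control and blank wells; signal: luciferase luminescence; timing: 2 h compound exposure at 37 °C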
# HSF-1 act: HSF-1 activators, primary screen, NIH3T3-HGL cells, MG132 stress, luminescence, single point; NIH3T3-HGL HSF-1 luciferase reporter, 8 h; 100% = twice DMSO control signal; activation, % at 9 µM; 1.7% of 300,000 active; AID 504408, 2011;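 active = mean replicate activation of at least 50% with a set share of replicates each reaching 50%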;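 note: 0% = median of the neutral control wells and 100% = twice that signal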
# HSV augment: enhancers of HSV replication in host cells, fold increase, host cell viability; 0.005% of 220,000 active; HSV replication augmentation in cells; maximum fold increase; in the data active = maximum fold increase above about 1.5; tested in PC3 cells
# An asterisk follows results filed as active; i = inactive; ? = inconclusive; / = no result shown.
SMILES,Hsp70 act,HSF1 inhib,Rad51 HR inh,Mdm2 ligase inh,HSF-1 act,HSV augment
Cc1cc(=O)oc2c(C(=O)/C=C/c3ccccc3)c(O)ccc12,0,7,-3,-8,15,i
COc1ccc(/C=N/Nc2ccc(C(=O)O)cc2)cc1OC,/,-20,/,-52,-30,i
CN1CCSc2ccc(C(=O)Nc3ccc(Cl)cc3)cc21,/,80,/,6,122*,i
CC(C)c1nc2ccccc2c2nnc(SCC(=O)NCc3ccco3)n12,0,-60*,/,-13,-69,i
O=C(Nc1cccc2c1CCCC2)c1ccc(Cl)c([N+](=O)[O-])c1,0,1,/,-2,13,i
COc1ccc(COCC(O)CN2CCC(CN3C(=O)c4cccc5cccc(c45)C3=O)CC2)cc1OC (stereo not drawn),0,3,/,-20,7,i
COC(=O)c1c(C)[nH]c(C)c1-c1ccc(C)cc1,0,-3,0,-6,2,i
CCc1ccc(-c2cc(C(=O)O)c3ccccc3n2)s1,/,1,/,/,1,/
CN(C)c1cccc(C(=O)OCCNC(=O)c2cccc(S(=O)(=O)N3CCOCC3)c2)c1,/,28,3,/,59*,i
Cc1[nH]c2ccccc2c1C(=O)CSc1ccc(Cl)cc1,0,34,/,-2,54*,i
COc1ccccc1OCCn1c(SCC(=O)O)nc2ccccc21,/,-1,/,/,2,/
C=CCNC(=S)NNC(=O)c1cccn(Cc2ccc(Cl)c(Cl)c2)c1=O,0,23,2,-6,81*,i
COc1ccccc1CN=C1Nc2ccccc2CS1,1,67,5,-10,123*,i
COc1ccc(/C=C(/C(=O)c2cccs2)N2C=CC=CC2=C(C#N)C#N)cc1,0,99,-8,-12,177*,?
CC(=O)N1c2ccc(S(=O)(=O)NCCC(=O)Nc3cccc(Cl)c3)cc2CC1C (stereo not drawn),/,-7,/,/,6,/
CC(C)c1ccc([N+](=O)[O-])cc1S(=O)(=O)N1CCN(C)CC1,/,-6,/,/,4,/
Nc1nc2c(Cl)ccc(Cl)c2s1,0,-5,0,-10,9,i
COc1cc(-c2nc(-c3ccc4c(c3)-c3ccccc3S4(=O)=O)c(-c3ccccc3)[nH]2)cc(OC)c1O,0,61,-7,-24,65*,i
COc1ccc(CNC(=O)COC(=O)c2cnccn2)cc1,0,-8,-13,-9,-13,i
OCc1ccc(N=Nc2ccccc2)cc1,/,12,/,/,26,/
O=c1c2ccccc2nnn1CSc1ccccc1,0,44,4,-40,86*,i
Brc1csc(/C=N/Nc2nc3ccccc3s2)c1,0,21,-6,-14,40,i
Cc1cc(N=NC(=O)c2ccccc2O)c2ccccc2c1O,0,24,8,-12,77*,/
Cc1ccnc(N2C(=O)CSC2c2ccc(Cl)cc2)c1 (stereo not drawn),0,6,15,11,8,i
O=Cc1ccccc1OCCCOc1cccc2cccnc12,/,21,/,/,30,/
SMILES,Hsp70 act,HSF1 inhib,Rad51 HR inh,Mdm2 ligase inh,HSF-1 act,HSV augment
CC(=O)N1CCc2cc(S(=O)(=O)NC(Cc3ccccc3)C(=O)NC3CCCCCC3)ccc21 (stereo not drawn),0,15,2,-7,54*,i
Cc1ccc(S(=O)(=O)c2c(N)n(-c3ccccc3)c3nc4ccccc4nc23)cc1,0,20,-7,-9,66*,i
O=C(CSc1n[nH]c(-c2ccccc2)n1)Nc1ccccc1O,/,37,/,/,65*,/
CC(=O)O[C@]1(C(C)=O)CCC2C3C=C(C)C4=CC(=O)CC[C@]4(C)C3CC[C@@]21C (stereo partly drawn),/,1,/,/,-6,/
COC(=O)c1cc(CNC(=O)c2ccc(N3CCCC3)c([N+](=O)[O-])c2)ccc1OC,/,2,/,/,5,/
CCOC(=O)Cn1c(=O)oc2cc(S(=O)(=O)N3CCN(C(=O)c4ccco4)CC3)ccc21,0,30,/,-8,71*,i
CC(C)[C@H](NC(=O)[C@@H]1CSC2c3ccccc3C(=O)N21)C(=O)NCc1ccncc1 (stereo partly drawn),/,-3,/,/,-6,/
O=c1cc[nH]c2ccc([N+](=O)[O-])cc12,0,3,-11,-12,12,i
Fc1ccc(-c2nnc3ccc(N4CCc5ccccc5C4)nn23)cc1,0,64,-6,-7,80*,i
CCn1c(SCC(=O)c2ccc(Cl)cc2)nnc1C(C)C,0,148,10,-25,145*,i
c1ccc(-c2nnsc2-c2ccccc2)cc1,/,-6,/,/,0,/
Cc1ccc(CNC(=O)CNS(=O)(=O)c2ccc3nc(C)sc3c2)cc1,0,-3,/,-18,1,i
Cc1cc(-c2ccc(C(C)C)c(S(=O)(=O)N3CCC(C)CC3)c2)on1,/,22,/,/,38,/
CC(C)NC(=O)CN1CCN(C(=O)c2ccc3oc(CCCc4ccccc4)nc3c2)CC1,/,-1,/,/,7,/
O=C(CSc1nc(C2CCCCC2)nc2ccccc12)NCc1ccco1,0,37,12,6,59*,i
CC(=O)N1c2ccc(S(=O)(=O)N3CCC(C(=O)NCc4ccc(N(C)C)cc4)CC3)cc2CC1C (stereo not drawn),/,2,/,/,23,/
COc1cccc(CC(NC(C)=O)C(=O)NC2CCN(S(=O)(=O)c3ccc(NC(C)=O)cc3)CC2)c1 (stereo not drawn),0,3,0,-7,-3,i
COc1cc([N+](=O)[O-])cc(/C=N/NC(=O)c2ccc(NC(=O)c3ccc(C)cc3)cc2)c1O,0,-58*,7,-6,-65,i
COCCCn1c(C(=O)NC2CCCCC2C)cc2c(=O)n3cccc(C)c3nc21 (stereo not drawn),/,39,/,/,71*,/
Clc1ccc(COn2nnc3ccccc32)c(Cl)c1,0,53,-8,-28,86*,i
O=C(Nc1nc(-c2cc3ccccc3oc2=O)cs1)c1ccc(Br)o1,0,32,-2,-12,66*,i
CC1(c2ccc3ccccc3c2)NC(=O)N(CC(=O)Nc2cccc(S(=O)(=O)N3CCOCC3)c2)C1=O (stereo not drawn),0,11,6,-4,36,i
Cc1cccc(NC(=S)NNC(=O)c2sccc2C)c1,0,29,2,-4,57*,i
